Values after ≈ are worked out from the molar mass of the structure shown. Active and inactive are the calls of the source. The calls are words filed in the database; no cut-off is given here.
Columns and labels:
[1] = test system: Staphylococcus aureus; experiment: Antibacterial activity against methicillin-resistant Staphylococcus aureus NRS384-USA300 clinical isolates after 18 to 20 hrs in aerobic condition by CLSI protocol based broth microdilution assay; assay type: functional
[2] = test system: Escherichia coli; experiment: Antimicrobial activity against Escherichia coli JW55031 harboring deltatolC mutant after 18 to 20 hrs in aerobic condition by CLSI protocol based broth microdilution assay; assay type: functional
[3] = test system: Staphylococcus aureus; experiment: Antibiofilm activity against methicillin-resistant Staphylococcus aureus NRS384-USA300 clinical isolates assessed as inhibition of biofilm formation at 0.5 times MIC incubated for 24 hrs by crystal violet staining based spectrophotometric method relative to control; assay type: functional
[4] = test system: Staphylococcus aureus; experiment: Antibacterial activity against Methicillin-sensitive Staphylococcus aureus ATCC 6538 clinical isolates after 18 to 20 hrs in aerobic condition by CLSI protocol based broth microdilution assay; assay type: functional
[5] = test system: Staphylococcus aureus; experiment: Antibacterial activity against Methicillin-sensitive Staphylococcus aureus NRS107 clinical isolates after 18 to 20 hrs in aerobic condition by CLSI protocol based broth microdilution assay; assay type: functional
[6] = test system: Staphylococcus aureus; experiment: Antibacterial activity against linezolid-resistant/Methicillin-resistant Staphylococcus aureus NRS119 clinical isolates after 18 to 20 hrs in aerobic condition by CLSI protocol based broth microdilution assay; assay type: functional
[7] = test system: Staphylococcus aureus; experiment: Antibacterial activity against Methicillin-resistant Staphylococcus aureus NRS123-USA400 clinical isolates after 18 to 20 hrs in aerobic condition by CLSI protocol based broth microdilution assay; assay type: functional
[8] = test system: Staphylococcus aureus; experiment: Antibacterial activity against vancomycin-resistant Staphylococcus aureus isolate 10 after 18 to 20 hrs in aerobic condition by CLSI-based broth microdilution assay; assay type: functional
[9] = test system: Staphylococcus aureus; experiment: Antibacterial activity against vancomycin-resistant Staphylococcus aureus isolate 12 after 18 to 20 hrs in aerobic condition by CLSI-based broth microdilution assay; assay type: functional
[10] = test system: Staphylococcus epidermidis; experiment: Antibacterial activity against Staphylococcus epidermidis NRS101 after 18 to 20 hrs in aerobic condition by CLSI-based broth microdilution assay; assay type: functional
[11] = test system: Enterococcus faecium; experiment: Antibacterial activity against vancomycin-resistant Enterococcus faecium ATCC 700221 clinical isolates after 18 to 20 hrs in aerobic condition by CLSI-based broth microdilution assay; assay type: functional
[12] = test system: Listeria monocytogenes; experiment: Antibacterial activity against Listeria monocytogenes ATCC 19111 after 18 to 20 hrs in aerobic condition by CLSI-based broth microdilution assay; assay type: functional
[13] = test system: Staphylococcus aureus; experiment: Bactericidal activity against methicillin-resistant Staphylococcus aureus NRS123-USA400 clinical isolates at 5 times MIC incubated over 24 hrs followed by replating on tryptic soy agar plate and further incubated for 18 to 20 hrs by time kill assay; assay type: functional, organism-based
[14] = test system: Enterococcus faecalis; experiment: Antibacterial activity against vancomycin-resistant Enterococcus faecalis ATCC 51299 clinical isolates after 18 to 20 hrs in aerobic condition by CLSI-based broth microdilution assay; assay type: functional
[15] = test system: Streptococcus pneumoniae; experiment: Antibacterial activity against cephalosporin-resistant Streptococcus pneumoniae ATCC 51916 clinical isolates after 18 to 20 hrs by CLSI-based broth microdilution assay; assay type: functional
[16] = test system: Streptococcus pneumoniae; experiment: Antibacterial activity against methicillin-resistant Streptococcus pneumoniae ATCC 700677 clinical isolates after 18 to 20 hrs by CLSI-based broth microdilution assay; assay type: functional
[17] = test system: Clostridioides difficile; experiment: Antibacterial activity against Clostridium difficile ATCC BAA 1870 incubated for 48 hrs in anaerobic condition by CLSI-based broth microdilution assay; assay type: functional; settings: ATCC BAA 1870, 48 h
[18] = test system: Staphylococcus aureus; experiment: Antibacterial activity against methicillin-resistant Staphylococcus aureus NRS123-USA400 infected in mouse J774 cells assessed as reduction in intracellular bacterial cells at 2 times MIC incubated for 24 hrs followed by re-plating on TSA plate and measured after 18 to 22 hrs relative to control; assay type: functional
Method in brief: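 J774 murine macrophages were infected with MRSA USA400 and then treated at 2×MIC for 24 h, in triplicate. The read-out was percent reduction in intracellular colony-forming units versus untreated infected cells.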

[19] = test system: Escherichia coli; experiment: Antibacterial activity against carbapenem-resistant Escherichia coli BAA-2452 clinical isolates after 18 to 20 hrs in aerobic condition by CLSI-based broth microdilution assay; assay type: functional
[20] = test system: Escherichia coli; experiment: Antibacterial activity against carbapenem-resistant Escherichia coli BAA-2469 clinical isolates after 18 to 20 hrs in aerobic condition by CLSI-based broth microdilution assay; assay type: functional
[21] = test system: Klebsiella pneumoniae; experiment: Antibacterial activity against carbapenem-resistant Klebsiella pneumoniae ATCC BAA-1705 clinical isolates after 18 to 20 hrs in aerobic condition by CLSI-based broth microdilution assay; assay type: functional
[22] = test system: Klebsiella pneumoniae; experiment: Antibacterial activity against carbapenem-resistant Klebsiella pneumoniae ATCC BAA-2146 clinical isolates after 18 to 20 hrs in aerobic condition by CLSI-based broth microdilution assay; assay type: functional
[23] = test system: Acinetobacter baumannii; experiment: Antibacterial activity against carbapenem-resistant Acinetobacter baumannii ATCC BAA 1605 clinical isolates after 18 to 20 hrs in aerobic condition by CLSI-based broth microdilution assay; assay type: functional
[24] = test system: Pseudomonas aeruginosa; experiment: Antibacterial activity against carbapenem-resistant Pseudomonas aeruginosa ATCC 1744 clinical isolates after 18 to 20 hrs in aerobic condition by CLSI-based broth microdilution assay; assay type: functional
[25] = test system: Acinetobacter baumannii; experiment: Antibacterial activity against Acinetobacter baumannii ATCC 19606 clinical isolates after 18 to 20 hrs in aerobic condition by CLSI-based broth microdilution assay; assay type: functional; settings: ATCC 19606 = CIP 70.34 = JCM 6841
[26] = test system: Escherichia coli; experiment: Antibacterial activity against Escherichia coli BW25113 clinical isolates after 18 to 20 hrs in aerobic condition by CLSI-based broth microdilution assay; assay type: functional
[27] = test system: Klebsiella pneumoniae; experiment: Antibacterial activity against Klebsiella pneumoniae BAA-1706 clinical isolates after 18 to 20 hrs in aerobic condition by CLSI-based broth microdilution assay; assay type: functional
[28] = test system: Pseudomonas aeruginosa; experiment: Antibacterial activity against Pseudomonas aeruginosa ATCC 15442 clinical isolates after 18 to 20 hrs in aerobic condition by CLSI-based broth microdilution assay; assay type: functional

Question: With `CCCCCCC#Cc1ccc(-n2ncc(/C(C)=N/NC3=NCCN3)c2C)cc1` as the compound, how does the MIC [1] read?
Answer: 4 µg/mL (≈ 10.2 µM)

Question: And the MIC [2]?
Answer: 8 µg/mL (≈ 20.5 µM)

Question: What does the source list for `CCN(CC)CC#Cc1ccc(-n2ncc(/C(C)=N/NC(=N)N)c2C)cc1`?
Answer: MIC [1]: 128 µg/mL (≈ 350 µM); MIC [2]: 128 µg/mL (≈ 350 µM)

Question: How did the MIC [1] turn out when `C/C(=N\NC1=NCCN1)c1cnn(-c2ccc(C#CC(C)(C)C)cc2)c1C` was run?
Answer: 16 µg/mL (≈ 44.1 µM)

Question: And the MIC [2]?
Answer: 16 µg/mL (≈ 44.1 µM)

Question: And the “inhibition (INH)” value [3]?
Answer: 62%

Question: What does the source list for `C/C(=N\NC1=NCCN1)c1cnn(-c2ccc(C#CC3CC3)cc2)c1C`?
Answer: MIC [1]: 16 µg/mL (≈ 46.2 µM); MIC [2]: 32 µg/mL (≈ 92.4 µM)

Question: Which results are given for `CC(=O)NC[C@H]1CN(c2ccc(N3CCOCC3)c(F)c2)C(=O)O1` [LINEZOLID]?
Answer: MIC [1]: 1 µg/mL (≈ 2.96 µM); MIC [4]: 1 µg/mL (≈ 2.96 µM); MIC [5]: 1 µg/mL (≈ 2.96 µM); MIC [6]: 32 µg/mL (≈ 94.9 µM); MIC [7]: 1 µg/mL (≈ 2.96 µM); MIC [8]: 1 µg/mL (≈ 2.96 µM); MIC [9]: 1 µg/mL (≈ 2.96 µM); MIC [10]: ≤ 0.5 µg/mL; MIC [11]: 1 µg/mL (≈ 2.96 µM); MIC [12]: 1 µg/mL (≈ 2.96 µM)

Question: For `CCCCC#Cc1ccc(-n2ncc(/C(C)=N/NC3=NCCN3)c2C)cc1`, which MIC [1] is on record?
Answer: 2 µg/mL (≈ 5.52 µM)

Question: What about the MIC [2] of the same compound?
Answer: 4 µg/mL (≈ 11 µM)

Question: What does the source list for `C/C(=N\NC1=NCCN1)c1cnn(-c2ccc(C#Cc3ccccc3)cc2)c1C`?
Answer: MIC [1]: 4 µg/mL (≈ 10.5 µM); MIC [2]: 4 µg/mL (≈ 10.5 µM)

Question: With `CN[C@H](CC(C)C)C(=O)N[C@H]1C(=O)N[C@@H](CC(N)=O)C(=O)N[C@H]2C(=O)N[C@H]3C(=O)N[C@H](C(=O)N[C@H](C(=O)O)c4cc(O)cc(O)c4-c4cc3ccc4O)[C@H](O)c3ccc(c(Cl)c3)Oc3cc2cc(c3O[C@@H]2O[C@H](CO)[C@@H](O)[C@H](O)[C@H]2O[C@H]2C[C@](C)(N)[C@H](O)[C@H](C)O2)Oc2ccc(cc2Cl)[C@H]1O` [VANCOMYCIN] as the compound, how does the MIC [8] read?
Answer: > 64 µg/mL

Question: What about the MIC [9] of the same compound?
Answer: 64 µg/mL (≈ 44.2 µM)

Question: What about the Activity [13] of the same compound?
Answer: Active

Question: And the MIC [14]?
Answer: 32 µg/mL (≈ 22.1 µM)

Question: What about the MIC [11] of the same compound?
Answer: > 64 µg/mL

Question: And the MIC [12]?
Answer: 2 µg/mL (≈ 1.38 µM)

Question: What about the MIC [15] of the same compound?
Answer: 2 µg/mL (≈ 1.38 µM)

Question: And the MIC [16]?
Answer: 1 µg/mL (≈ 0.69 µM)

Question: And the MIC [17]?
Answer: 1 µg/mL (≈ 0.69 µM)

Question: And the “inhibition (INH)” value [3]?
Answer: 18%

Question: What about the Activity [18] of the same compound?
Answer: inactive

Question: Which MIC [1] does the source give for `C/C(=N\NC(=N)N)c1cnn(-c2ccc(C#CC(C)(C)C)cc2)c1C` here?
Answer: 8 µg/mL (≈ 23.8 µM)

Question: What about the MIC [2] of the same compound?
Answer: 8 µg/mL (≈ 23.8 µM)

Question: Which MIC [19] does the source give for COLISTIN here?
Answer: 0.06 µg/mL

Question: What about the MIC [20] of the same compound?
Answer: 0.06 µg/mL

Question: And the MIC [21]?
Answer: 0.125 µg/mL

Question: And the MIC [22]?
Answer: 0.25 µg/mL

Question: And the MIC [23]?
Answer: 0.25 µg/mL

Question: What about the MIC [24] of the same compound?
Answer: 1 µg/mL

Question: Which results are given for `CCCCC#Cc1ccc(-n2ncc(/C(C)=N/NC(=N)N)c2C)cc1`?
Answer: MIC [1]: 2 µg/mL (≈ 5.94 µM); MIC [2]: 4 µg/mL (≈ 11.9 µM)

Question: How did the MIC [19] turn out when `C[C@@H](O)[C@H]1C(=O)N2C(C(=O)O)=C(SCCNC=N)C[C@H]12` [IMIPENEM ANHYDROUS] was run?
Answer: 32 µg/mL (≈ 107 µM)

Question: And the MIC [20]?
Answer: 32 µg/mL (≈ 107 µM)

Question: And the MIC [21]?
Answer: 32 µg/mL (≈ 107 µM)

Question: And the MIC [22]?
Answer: 32 µg/mL (≈ 107 µM)

Question: And the MIC [23]?
Answer: 32 µg/mL (≈ 107 µM)

Question: And the MIC [24]?
Answer: 16 µg/mL (≈ 53.4 µM)

Question: For `C/C(=N/NC(=N)N)c1sc(-c2ccc(C#Cc3ccccc3)cc2)nc1C`, which Activity [2] is on record?
Answer: inactive

Question: What about the Activity [25] of the same compound?
Answer: inactive

Question: And the Activity [26]?
Answer: inactive

Question: And the Activity [27]?
Answer: inactive

Question: What about the Activity [28] of the same compound?
Answer: inactive

Reference: ChEMBL document CHEMBL4334464, “From Phenylthiazoles to Phenylpyrazoles: Broadening the Antibacterial Spectrum toward Carbapenem-Resistant Bacteria” (J Med Chem, 2019)
